In ChEMBL document CHEMBL3779840, “Discovery of 2-((3-Amino-4-methylphenyl)amino)-N-(2-methyl-5-(3-(trifluoromethyl)benzamido)phenyl)-4-(methylamino)pyrimidine-5-carboxamide (CHMFL-ABL-053) as a Potent, Selective, and Orally Available BCR-ABL/SRC/p38 Kinase Inhibitor for Chronic Myeloid Leukemia” (J Med Chem, 2016):
Activity calls are given as the source filed them. No cut-off for these calls is given here.

How the values were obtained:
K562 [1] = assay: Antiproliferative activity against human K562 cells assessed as cell viability after 72 hrs by CellTiter-Glo or CCK-8 assay; format: functional; details: K562, 72 h
[2] = target: T1, Mitogen-activated protein kinase 14 (Homo sapiens, UniProt Q16539); assay: Inhibition of full length recombinant GST-tagged human p38-alpha expressed in Escherichia coli
T1 sequence (Q16539 whole entry): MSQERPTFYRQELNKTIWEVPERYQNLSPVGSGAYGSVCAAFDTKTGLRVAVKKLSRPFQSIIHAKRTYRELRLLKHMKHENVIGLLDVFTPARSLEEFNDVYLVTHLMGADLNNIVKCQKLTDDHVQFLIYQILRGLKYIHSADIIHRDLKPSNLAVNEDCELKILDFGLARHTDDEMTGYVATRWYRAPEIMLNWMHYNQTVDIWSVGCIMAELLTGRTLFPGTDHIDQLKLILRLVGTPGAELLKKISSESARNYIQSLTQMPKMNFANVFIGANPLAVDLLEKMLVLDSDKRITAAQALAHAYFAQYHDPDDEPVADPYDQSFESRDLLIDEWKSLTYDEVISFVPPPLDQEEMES
How it was run: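 IC50 values were determined with the Invitrogen SelectScreen biochemical kinase assay.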

[3] = Antiproliferative activity against human MOLM14 cells assessed as cell viability after 72 hrs by CellTiter-Glo or CCK-8 assay; format: functional; details: MOLM-14, 72 h
[4] = target: T2, Bcr/Abl fusion protein (Homo sapiens) (UniProt P00519+P11274); assay: Inhibition of BCR/ABL autophosphorylation at Y245 site in human MEG01 cells at 300 nM after 1 hr by immunoblotting method; format: cell-based; details: MEG-01
T2 sequence (P00519 whole entry, looked up, the tested form may be a part): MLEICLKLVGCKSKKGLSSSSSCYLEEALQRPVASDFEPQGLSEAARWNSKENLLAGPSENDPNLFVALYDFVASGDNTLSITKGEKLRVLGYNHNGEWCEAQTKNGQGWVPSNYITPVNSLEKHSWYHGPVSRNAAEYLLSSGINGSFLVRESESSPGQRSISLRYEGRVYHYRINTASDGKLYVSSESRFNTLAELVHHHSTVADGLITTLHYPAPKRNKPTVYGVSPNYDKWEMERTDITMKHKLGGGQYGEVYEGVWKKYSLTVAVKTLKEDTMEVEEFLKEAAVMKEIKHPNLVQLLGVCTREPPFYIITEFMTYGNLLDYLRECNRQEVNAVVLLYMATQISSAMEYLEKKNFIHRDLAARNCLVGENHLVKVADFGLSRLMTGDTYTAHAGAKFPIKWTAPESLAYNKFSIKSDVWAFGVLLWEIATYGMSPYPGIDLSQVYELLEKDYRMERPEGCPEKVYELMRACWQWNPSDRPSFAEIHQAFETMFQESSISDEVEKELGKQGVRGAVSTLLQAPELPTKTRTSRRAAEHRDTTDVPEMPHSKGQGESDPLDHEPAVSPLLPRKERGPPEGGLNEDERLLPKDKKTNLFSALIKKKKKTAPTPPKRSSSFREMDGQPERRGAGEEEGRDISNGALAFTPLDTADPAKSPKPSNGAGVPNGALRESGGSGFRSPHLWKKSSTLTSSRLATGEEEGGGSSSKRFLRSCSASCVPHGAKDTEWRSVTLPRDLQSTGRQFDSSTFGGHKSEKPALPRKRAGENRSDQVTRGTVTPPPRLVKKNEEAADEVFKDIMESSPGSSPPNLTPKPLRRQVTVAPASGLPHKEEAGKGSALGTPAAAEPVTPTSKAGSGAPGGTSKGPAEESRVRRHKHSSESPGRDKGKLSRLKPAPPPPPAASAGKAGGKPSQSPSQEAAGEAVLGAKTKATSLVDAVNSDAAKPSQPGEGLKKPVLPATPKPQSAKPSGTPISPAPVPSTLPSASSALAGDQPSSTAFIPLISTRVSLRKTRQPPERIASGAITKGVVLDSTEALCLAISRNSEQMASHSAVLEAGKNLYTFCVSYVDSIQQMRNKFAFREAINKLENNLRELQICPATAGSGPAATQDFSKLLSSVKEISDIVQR
T2 sequence (P11274 whole entry, looked up, the tested form may be a part): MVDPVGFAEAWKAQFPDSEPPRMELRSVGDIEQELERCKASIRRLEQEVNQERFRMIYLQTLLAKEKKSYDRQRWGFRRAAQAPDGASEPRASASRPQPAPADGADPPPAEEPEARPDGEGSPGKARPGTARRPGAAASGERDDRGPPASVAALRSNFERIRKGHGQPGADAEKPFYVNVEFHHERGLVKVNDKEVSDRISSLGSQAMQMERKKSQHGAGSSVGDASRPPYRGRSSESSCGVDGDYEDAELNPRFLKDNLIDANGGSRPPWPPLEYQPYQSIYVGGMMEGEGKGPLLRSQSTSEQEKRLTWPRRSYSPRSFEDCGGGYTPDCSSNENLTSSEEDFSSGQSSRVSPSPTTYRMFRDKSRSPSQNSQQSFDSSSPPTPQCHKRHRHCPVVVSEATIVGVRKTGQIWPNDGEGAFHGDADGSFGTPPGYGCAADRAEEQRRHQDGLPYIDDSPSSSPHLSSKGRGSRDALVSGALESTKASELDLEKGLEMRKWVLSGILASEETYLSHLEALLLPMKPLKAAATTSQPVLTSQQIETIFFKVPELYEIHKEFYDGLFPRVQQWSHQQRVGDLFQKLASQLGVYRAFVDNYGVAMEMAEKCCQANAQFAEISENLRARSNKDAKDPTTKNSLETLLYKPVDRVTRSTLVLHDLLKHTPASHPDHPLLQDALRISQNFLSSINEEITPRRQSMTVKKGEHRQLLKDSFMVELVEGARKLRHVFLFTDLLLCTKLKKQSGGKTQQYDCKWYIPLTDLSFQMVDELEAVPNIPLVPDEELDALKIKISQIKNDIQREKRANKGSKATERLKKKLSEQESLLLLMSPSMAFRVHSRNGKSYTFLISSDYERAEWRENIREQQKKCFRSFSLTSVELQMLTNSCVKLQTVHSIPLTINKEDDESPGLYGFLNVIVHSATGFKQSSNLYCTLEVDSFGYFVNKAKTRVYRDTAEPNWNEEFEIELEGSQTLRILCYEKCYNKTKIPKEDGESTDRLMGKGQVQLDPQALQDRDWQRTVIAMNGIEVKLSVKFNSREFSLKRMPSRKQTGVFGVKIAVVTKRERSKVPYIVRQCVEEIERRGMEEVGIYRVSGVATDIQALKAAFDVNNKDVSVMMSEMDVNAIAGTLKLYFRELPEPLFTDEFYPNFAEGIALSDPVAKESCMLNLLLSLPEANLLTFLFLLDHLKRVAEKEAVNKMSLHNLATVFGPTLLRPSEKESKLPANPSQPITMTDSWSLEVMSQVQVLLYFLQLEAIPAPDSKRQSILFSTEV
How it was run: (§1)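 KU812, K562 and MEG-01 cells were exposed to compound at the indicated concentrations for 1 h. Whole-cell lysates were then analysed by Western blot for phosphorylated signaling proteins.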

[5] = target: T2, Bcr/Abl fusion protein (Homo sapiens); assay: Inhibition of BCR/ABL in human KU812 cells assessed as downregulation of Stat5 phosphorylation at […] site after 1 hr by immunoblotting method; format: cell-based; how it was run: as §1
[6] = target: T2, Bcr/Abl fusion protein (Homo sapiens); assay: Inhibition of BCR/ABL in human MEG01 cells assessed as downregulation of CrkL phosphorylation at […] site after 1 hr by immunoblotting method; format: cell-based; details: MEG-01; how it was run: as §1
[7] = target: T2, Bcr/Abl fusion protein (Homo sapiens); assay: Inhibition of BCR/ABL in human K562 cells assessed as downregulation of ERK phosphorylation at Thr202/Tyr204 site after 1 hr by immunoblotting method; format: cell-based; how it was run: as §1
[8] = target: T2, Bcr/Abl fusion protein (Homo sapiens); assay: Inhibition of BCR/ABL in human KU812 cells assessed as downregulation of ERK phosphorylation at Thr202/Tyr204 site after 1 hr by immunoblotting method; format: cell-based; how it was run: as §1
[9] = target: T1, Mitogen-activated protein kinase 14; assay: Inhibition of P38-alpha phosphorylation in human K562 cells at 0.01 to 3 uM after 1 hr by immunoblotting method; format: cell-based; how it was run: as §1
[10] = target: T1, Mitogen-activated protein kinase 14; assay: Inhibition of P38-alpha phosphorylation in human KU812 cells at 0.01 to 3 uM after 1 hr by immunoblotting method; format: cell-based; how it was run: as §1
[11] = target: T3, Proto-oncogene tyrosine-protein kinase Src (Homo sapiens, UniProt P12931); assay: Inhibition of SRC phosphorylation in human MEG01 cells at 0.01 to 3 uM after 1 hr by immunoblotting method; format: cell-based; details: MEG-01
T3 sequence (P12931 2-536 limits assumed): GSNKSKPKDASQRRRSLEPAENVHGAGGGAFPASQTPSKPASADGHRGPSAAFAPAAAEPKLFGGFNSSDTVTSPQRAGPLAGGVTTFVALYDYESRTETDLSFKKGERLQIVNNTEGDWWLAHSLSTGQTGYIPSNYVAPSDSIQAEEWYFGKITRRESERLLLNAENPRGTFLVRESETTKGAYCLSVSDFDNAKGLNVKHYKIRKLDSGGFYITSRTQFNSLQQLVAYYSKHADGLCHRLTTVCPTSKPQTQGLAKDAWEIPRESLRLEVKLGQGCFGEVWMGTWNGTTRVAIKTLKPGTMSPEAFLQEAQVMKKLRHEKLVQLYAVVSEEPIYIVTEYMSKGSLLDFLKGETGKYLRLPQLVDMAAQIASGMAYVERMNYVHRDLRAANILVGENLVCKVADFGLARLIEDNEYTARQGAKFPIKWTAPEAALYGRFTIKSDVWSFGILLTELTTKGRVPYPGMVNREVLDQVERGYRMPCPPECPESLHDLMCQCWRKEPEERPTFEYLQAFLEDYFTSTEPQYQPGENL
How it was run: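 Cells were treated for 1 h at the indicated concentrations. Whole-cell lysates were then analysed by Western blot for phosphorylation of signalling proteins in the BCR-ABL pathway.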

K562 [12] = assay: Induction of apoptosis in human K562 cells assessed as increase in cleaved caspase3 level at 100 nM after 48 hrs by immunoblotting method; format: functional, cell-based
[13] = Tmax in Sprague-Dawley rat at 1 mg/kg, iv; format: ADME, organism-based; details: in vivo
[14] = Cmax in Sprague-Dawley rat at 10 mg/kg, po; format: ADME, organism-based; set-up: dose 10 mg/kg, route oral; details: in vivo
[15] = AUC(0 to t) in Sprague-Dawley rat at 1 mg/kg, iv; format: ADME, organism-based; details: in vivo
[16] = Apparent volume of distribution in Sprague-Dawley rat at 1 mg/kg, iv; format: ADME, organism-based; details: in vivo, read-out: Vd(app)
[17] = Apparent clearance in Sprague-Dawley rat at 1 mg/kg, iv; format: ADME, organism-based; details: in vivo, read-out: CL(app) (converted)
[18] = Oral bioavailability in Sprague-Dawley rat at 10 mg/kg; format: ADME, organism-based; details: in vivo
K562 [19] = assay: Antiproliferative activity against human K562 cells xenografted in nu/nu mouse at 25 and 50 mg/kg/day, qd administered through oral gavage measured after 16 days by Ki-67 staining-based immunohistochemical analysis; format: functional, organism-based
How it was run: (§2)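 Female nu/nu mice bore established K562 xenografts and received daily oral dosing at 25.0 or 50.0 mg/kg/d, or vehicle, starting when tumors reached 200 to 400 mm3, for 16 days. Groups had 5 animals; data are mean ± SEM. Tumor size and body weight were normalized to initial values, and final tumor weight was recorded. Tumor tissue was stained with HE, Ki-67 and TUNEL.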

K562 [20] = assay: Antiproliferative activity against human K562 cells xenografted in nu/nu mouse at 25 and 50 mg/kg/day, qd administered through oral gavage measured after 16 days by hematoxylin/eosin staining-based assay; format: functional, organism-based; how it was run: as §2
K562 [21] = assay: Induction of apoptosis in human K562 cells xenografted in nu/nu mouse at 25 and 50 mg/kg/day, qd administered through oral gavage measured after 16 days by TUNEL staining-based assay; format: functional, organism-based; how it was run: as §2
[22] = target: Tyrosine-protein kinase HCK (Homo sapiens) (UniProt P08631); assay: Inhibition of full length human wild type HCK expressed in bacterial expression system assessed as residual activity at 1 uM relative to control
Chain of Tyrosine-protein kinase HCK (Homo sapiens) (P08631 2-526 limits assumed): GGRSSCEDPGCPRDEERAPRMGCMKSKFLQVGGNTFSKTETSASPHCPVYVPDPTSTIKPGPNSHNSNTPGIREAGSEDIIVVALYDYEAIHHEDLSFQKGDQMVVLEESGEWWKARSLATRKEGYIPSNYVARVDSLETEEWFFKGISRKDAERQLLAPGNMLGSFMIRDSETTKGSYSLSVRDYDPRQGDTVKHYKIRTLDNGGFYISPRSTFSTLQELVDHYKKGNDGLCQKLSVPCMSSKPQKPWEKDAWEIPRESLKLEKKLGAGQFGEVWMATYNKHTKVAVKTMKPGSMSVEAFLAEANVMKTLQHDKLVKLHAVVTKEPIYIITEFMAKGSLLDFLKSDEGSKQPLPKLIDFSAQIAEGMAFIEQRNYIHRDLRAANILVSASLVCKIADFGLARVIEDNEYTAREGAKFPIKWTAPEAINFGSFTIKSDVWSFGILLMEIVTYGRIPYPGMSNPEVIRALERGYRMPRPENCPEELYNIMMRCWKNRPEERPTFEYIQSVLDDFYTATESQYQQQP

[23] = target: T3, Proto-oncogene tyrosine-protein kinase Src; details: BaF3
[24] = target: T4, Discoidin domain-containing receptor 2 (Homo sapiens) (UniProt Q16832); details: BaF3
T4 sequence (whole entry): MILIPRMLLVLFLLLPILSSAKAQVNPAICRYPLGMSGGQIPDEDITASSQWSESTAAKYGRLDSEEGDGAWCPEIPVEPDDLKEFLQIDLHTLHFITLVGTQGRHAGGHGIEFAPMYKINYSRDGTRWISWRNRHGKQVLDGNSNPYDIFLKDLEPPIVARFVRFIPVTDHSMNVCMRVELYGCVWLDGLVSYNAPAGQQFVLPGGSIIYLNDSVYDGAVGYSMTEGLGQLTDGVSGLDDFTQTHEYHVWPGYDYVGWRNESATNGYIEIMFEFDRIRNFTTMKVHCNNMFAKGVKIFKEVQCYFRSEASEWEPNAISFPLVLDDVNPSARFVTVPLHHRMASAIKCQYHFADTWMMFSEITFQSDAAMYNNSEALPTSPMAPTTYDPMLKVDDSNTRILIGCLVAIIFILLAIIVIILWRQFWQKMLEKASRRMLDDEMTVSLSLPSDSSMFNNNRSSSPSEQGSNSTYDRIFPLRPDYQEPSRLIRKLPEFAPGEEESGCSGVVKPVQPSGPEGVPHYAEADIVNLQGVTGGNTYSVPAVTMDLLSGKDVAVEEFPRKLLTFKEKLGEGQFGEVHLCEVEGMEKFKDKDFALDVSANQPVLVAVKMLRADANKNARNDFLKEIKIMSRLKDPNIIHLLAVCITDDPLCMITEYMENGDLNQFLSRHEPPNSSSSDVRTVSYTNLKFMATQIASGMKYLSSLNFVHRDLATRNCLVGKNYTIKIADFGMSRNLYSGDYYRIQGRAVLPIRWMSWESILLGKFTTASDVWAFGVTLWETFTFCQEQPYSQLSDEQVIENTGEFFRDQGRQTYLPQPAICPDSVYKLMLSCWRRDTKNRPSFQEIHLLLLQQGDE

[25] = system: Bcr/Abl fusion protein (Homo sapiens), P00519+P11274 [F317L]; details: BaF3
[26] = system: Bcr/Abl fusion protein (Homo sapiens), P00519+P11274 [Y253F]; details: BaF3
BaF3 = details: Homo sapiens

With `CNc1nc(Nc2ccc(C)c(N)c2)ncc1C(=O)Nc1cc(NC(=O)c2cccc(C(F)(F)F)c2)ccc1C` the GI50 (K562 [1]) was 14 nM, the IC50 [2] was 62 nM and the GI50 [3] was > 10000 nM. The inhibition [4] was “Active”, the inhibition [5] was “Dose-dependent effect” and the inhibition [6] was “Dose-dependent effect”. The inhibition [7] was “Dose-dependent effect”, the inhibition [8] was “Dose-dependent effect” and the inhibition [9] was “Active”. For the same compound, the inhibition [10] was “Active”, the inhibition [11] was “inactive” and the Activity (K562 [12]) was “Active”. For the same compound, the Tmax [13] was 1.2 min, the Cmax [14] was 368 ng/mL and the AUC(0-t) [15] was 636 ng·h/mL. The Vd [16] was 6.03 L/kg, the clearance [17] was 25.6 mL/min/kg and the bioavailability [18] was 24.2%. The Activity (K562 [19]) was “Active”, the Activity (K562 [20]) was “Active” and the Activity (K562 [21]) was “Active”. The Activity [22] was 0.7%, the GI50 [23] was 200 nM and the GI50 [24] was > 10000 nM. It also gave a GI50 [25] of 45 nM, a GI50 [26] of 363 nM and a GI50 (BaF3) of 9250 nM.
